The source made the active and inactive calls. The calls are words filed in the database; no cut-off is given here.
Experiments:
[1] = biological target: T1, Proteasome Macropain subunit MB1 (Homo sapiens) (UniProt P28074); test: Inhibition of chymotrypsin like activity of 26S proteasome beta 5 subunit in human U266 cells assessed as residual activity using N-Suc-LLVY-AMC as substrate at 10 uM preincubated for 1 hr followed by substrate addition and measured after 4 hrs by fluorescence assay relative to control; assay type: cell-based
T1 sequence (whole entry): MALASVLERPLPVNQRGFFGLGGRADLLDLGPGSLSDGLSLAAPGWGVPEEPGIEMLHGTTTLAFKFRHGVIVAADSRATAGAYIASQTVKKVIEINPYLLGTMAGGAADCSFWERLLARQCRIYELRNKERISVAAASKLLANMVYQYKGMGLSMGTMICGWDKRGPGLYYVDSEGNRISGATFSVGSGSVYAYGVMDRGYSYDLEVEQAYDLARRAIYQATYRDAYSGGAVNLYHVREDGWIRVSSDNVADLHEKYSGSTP

K562 = test: Antiproliferative activity against human K562 cells after 72 hrs by calcein AM staining based fluorescence assay; assay type: functional; conditions: K562, 72 h
Summary of the method: (§1)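 Cells treated with three-fold compound dilutions in triplicate for 72 h. Calcein AM added afterwards and live-cell fluorescence read at 485/538 nm (ex/em). GI50, the concentration lethal to 50% of tumour cells, calculated from dose-response curves.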

CCRF-CEM = test: Antiproliferative activity against human CEM cells after 72 hrs by calcein AM staining based fluorescence assay; assay type: functional; summary of the method: as §1
U-266 [2] = test: Antiproliferative activity against human U266 cells after 72 hrs by calcein AM staining based fluorescence assay; assay type: functional; conditions: U-266, 72 h; summary of the method: as §1
[3] = biological target: Proteasome Macropain subunit (Homo sapiens) (UniProt P49721); test: Inhibition of trypsin like activity of 26S proteasome beta 2 subunit in human U266 cells assessed as residual activity using […] as substrate at 10 uM preincubated for 1 hr followed by substrate addition and measured after 4 hrs by fluorescence assay relative to control; assay type: cell-based
[4] = biological target: T2, Proteasome component C5 (Homo sapiens) (UniProt P20618); test: Inhibition of caspase like activity of 26S proteasome beta 1 subunit in human U266 cells assessed as residual activity using […] as substrate at 10 uM preincubated for 1 hr followed by substrate addition and measured after 4 hrs by fluorescence assay relative to control; assay type: cell-based
T2 sequence (whole entry): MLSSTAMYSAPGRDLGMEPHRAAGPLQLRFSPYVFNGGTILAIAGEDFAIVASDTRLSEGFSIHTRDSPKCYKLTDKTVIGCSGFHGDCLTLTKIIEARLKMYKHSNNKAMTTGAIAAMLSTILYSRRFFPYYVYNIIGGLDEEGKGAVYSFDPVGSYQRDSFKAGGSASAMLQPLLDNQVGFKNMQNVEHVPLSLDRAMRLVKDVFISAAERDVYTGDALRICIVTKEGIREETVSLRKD

Homo sapiens [5] = organism: Homo sapiens; test: Inhibition of proteasome in human U266 cells assessed as increase in accumulation of polyubiquitinated proteins by Western blot analysis; assay type: cell-based; conditions: TDE = time-dependent effect
Summary of the method: (§2)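 Treated U266 cells harvested in Laemmli sample buffer. Proteins separated by SDS-PAGE and electroblotted to nitrocellulose. Membranes blocked, probed overnight with specific primary antibodies, then detected with peroxidase-conjugated secondary antibodies.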

[6] = biological target: T3, Proteasome Macropain subunit MB1 (Homo sapiens, UniProt P28074); test: Inhibition of chymotrypsin-like activity of 26S proteasome beta 5 subunit in human U266 cells using Suc-LLVY-aminoluciferin as substrate after 1 hr by Proteosome-Glo luminescence assay; assay type: cell-based
T3 sequence (P28074 whole entry): T1 sequence (whole entry)
Summary of the method: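 U266 multiple myeloma cells plated at 20,000 cells/well and exposed to varying compound concentrations for 1 h at 37 °C, in duplicate. 26S proteasome activity measured immediately as luciferase-coupled hydrolysis of the β5 substrate Suc-LLVY-aminoluciferin (Proteasome-Glo), read by luminescence. Activity normalised to untreated cells; IC50 derived from dose-response curves.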

Homo sapiens [7] = organism: Homo sapiens; test: Inhibition of proteasome in human U2OS cells stably expressing GFP fused to short degron assessed as increase in GFP accumulation pre-incubated for 1 hr and measured after 9 hrs by live-cell imaging microscopy; assay type: cell-based
Homo sapiens [8] = organism: Homo sapiens; test: Inhibition of proteasome in human U2OS cells stably expressing GFP fused to short degron assessed as increase in GFP accumulation at 200 nM […] by live-cell imaging microscopy; assay type: cell-based
U2OS [9] = test: Cytotoxicity against human U2OS cells at 6.25 uM after 16 hrs by live-cell imaging microscopic analysis; assay type: cell-based
Summary of the method: (§3)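 U2OS degron-GFP cells plated at 10,000 cells/well and treated with a range of compound concentrations. Proliferation followed by live-cell time-lapse imaging as percent confluence (occupied image area) over time, up to 72 h.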

U2OS [10] = test: Antiproliferative activity against human U2OS cells up to 1 uM after 24 hrs by live-cell imaging microscopic analysis; assay type: functional, cell-based; summary of the method: as §3
U2OS [11] = test: Antiproliferative activity against human U2OS cells up to 1 uM after 48 hrs by live-cell imaging microscopic analysis; assay type: functional, cell-based; summary of the method: as §3
U2OS [12] = test: Antiproliferative activity against human U2OS cells at 200 nM after 72 hrs by live-cell imaging microscopic analysis; assay type: functional, cell-based; summary of the method: as §3
Homo sapiens [13] = organism: Homo sapiens; test: Inhibition of proteasome in human U266 cells assessed as increase in accumulation of polyubiquitinated proteins at 250 nM by Western blot analysis; assay type: cell-based; conditions: TDE = time-dependent effect; summary of the method: as §2
Homo sapiens [14] = organism: Homo sapiens; test: Inhibition of proteasome in human U266 cells assessed as increase in p27KIP level up to 24 hrs by Western blot method; assay type: cell-based; summary of the method: as §2
U-266 [15] = test: Induction of apoptosis in human U266 cells assessed as increase in caspase-3/7 activity using Ac-DEVD-AMC as substrate at 250 nM by fluorescence assay; assay type: functional, cell-based; conditions: TDE = time-dependent effect
Summary of the method: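 Homogenates clarified at 10,000 × g for 30 min at 4 °C and protein-equalised. Lysates incubated with 100 µM Ac-DEVD-AMC in pH 7.3 PIPES/EGTA/MgCl2/DTT buffer. Fluorescence read at 355/460 nm and normalised to untreated control.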

U-266 [16] = test: Induction of apoptosis in human U266 cells assessed as PARP1 cleavage at 250 nM after 16 to 24 hrs by Western blot method; assay type: functional, cell-based; summary of the method: as §2
U-266 [17] = test: Induction of apoptosis in human U266 cells assessed as caspase-7 cleavage at 250 nM after 16 to 24 hrs by Western blot method; assay type: functional, cell-based; summary of the method: as §2
U-266 [18] = test: Induction of apoptosis in human U266 cells assessed as downregulation of Mcl-1 level at 250 nM after 16 to 24 hrs by Western blot method; assay type: functional, cell-based; summary of the method: as §2
U-266 [19] = test: Effect on beta-actin protein levels in human U266 cells at 250 nM after 2 to 24 hrs by Western blot analysis; assay type: ADME, cell-based; conditions: u-266, 0.25 µM; summary of the method: as §2
U-266 [20] = test: Effect on alpha-tubulin protein levels in human U266 cells at 250 nM after 2 to 24 hrs by Western blot analysis; assay type: ADME, cell-based; conditions: u-266, 0.25 µM; summary of the method: as §2

Proteasome Macropain subunit (Homo sapiens), sequence (P49721 whole entry): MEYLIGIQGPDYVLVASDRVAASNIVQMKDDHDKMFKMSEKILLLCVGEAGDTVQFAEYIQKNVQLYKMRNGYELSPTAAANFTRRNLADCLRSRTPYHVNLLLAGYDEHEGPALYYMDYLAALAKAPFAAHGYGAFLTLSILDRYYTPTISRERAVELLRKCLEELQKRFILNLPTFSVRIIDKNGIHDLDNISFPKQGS

Activity [1] [%] | GI50 (K562) [nM] | GI50 (CCRF-CEM) [nM] | Activity [3] [%] | Activity [4] [%] | IC50 [6] [nM] | SMILES | GI50 (U-266 [2]) [nM] | inhibition (Homo sapiens [7]) | other results
10.6 | 1040 | 430 | 42.5 | 40.2 | 67 | CC(C)C[C@@H](C=O)NC(=O)[C@H](Cc1ccccc1)NC(=O)[C@H](CC(C)C)NC(=O)c1cc(Cl)ccc1OCc1ccccc1 | 170 | Dose-dependent effect | –
13.4 | 570 | 280 | 81.8 | 74.6 | 90 | CC(C)CC(C=O)NC(=O)[C@H](Cc1ccccc1)NC(=O)[C@H](CC(C)C)NC(=O)c1cc(Cl)ccc1OCc1ccccc1 (some centres undefined) | 150 | Dose-dependent effect | inhibition (Homo sapiens [8]): Active; Activity (U2OS [9]): Toxic; Activity (U2OS [10]): inactive; Activity (U2OS [11]): Active; Activity (U2OS [12]): inactive; inhibition (Homo sapiens [13]): Tde; inhibition (Homo sapiens [14]): Dose-dependent effect; Activity (U-266 [15]): Tde; Activity (U-266 [16]): Active; Activity (U-266 [17]): Active; Activity (U-266 [18]): Active; Activity (U-266 [19]): Non-Toxic; Activity (U-266 [20]): Non-Toxic
27.9 | 1050 | 790 | 48.4 | 66.2 | 197 | CC(C)C[C@H](NC(=O)c1cc(Cl)ccc1OCc1ccccc1)C(=O)N[C@@H](CC(C)C)C(=O)NC(C=O)Cc1ccccc1 (some centres undefined) | 540 | Dose-dependent effect | –
29.1 | 1280 | 400 | 62.3 | > 100 | 168 | CC(C)C[C@H](NC(=O)c1cc(Cl)ccc1OCc1ccccc1)C(=O)N[C@@H](Cc1ccccc1)C(=O)NC(C=O)Cc1ccccc1 (some centres undefined) | 460 | Dose-dependent effect | –

Continued, compound first:

SMILES | Activity [1] [%] | GI50 (K562) [nM] | GI50 (CCRF-CEM) [nM] | Activity [3] [%] | Activity [4] [%] | IC50 [6] [nM] | GI50 (U-266 [2]) [nM] | inhibition (Homo sapiens [7]) | other results
CC(C)C[C@H](NC(=O)[C@H](Cc1ccccc1)NC(=O)c1cnccn1)B(O)O [BORTEZOMIB] | 1.5 | 7 | 1 | 86.1 | 0 | – | 1 | – | inhibition (Homo sapiens [5]): Tde
CC(C)C[C@H](NC(=O)c1cc(Cl)ccc1O)C(=O)N[C@@H](Cc1ccccc1)C(=O)N[C@H](C=O)Cc1ccccc1 | 71.7 | 6900 | 2300 | 84.2 | 73.5 | 740 | 2230 | Dose-dependent effect | –
CC(C)C[C@@H](C=O)NC(=O)[C@H](Cc1ccccc1)NC(=O)[C@H](CC(C)C)NC(=O)c1cc(Cl)ccc1O | 27.9 | 2100 | 780 | 72.6 | 28.9 | 237 | 670 | Dose-dependent effect | –
CC(C)CC(C=O)NC(=O)[C@H](CC(C)C)NC(=O)[C@H](CC(C)C)NC(=O)c1cc(Cl)ccc1OCc1ccccc1 (some centres undefined) | 10.4 | 610 | 490 | 64.2 | 39.2 | 99 | 290 | Dose-dependent effect | –
CC(C)C[C@H](NC(=O)c1cc(Cl)ccc1OCc1ccccc1)C(=O)N[C@@H](Cc1ccccc1)C(=O)N[C@H](C=O)Cc1ccccc1 | 25.8 | 1450 | 440 | 47.2 | > 100 | 110 | 400 | Dose-dependent effect | –

Reference: ChEMBL document CHEMBL4052623, “Synthesis and antiproteasomal activity of novel O-benzyl salicylamide-based inhibitors built from leucine and phenylalanine” (Eur J Med Chem, 2017)
